According to ChEMBL document CHEMBL4049457, “Pentafluorosulfanyl-Substituted Benzopyran Analogues As New Cyclooxygenase-2 Inhibitors with Excellent Pharmacokinetics and Efficacy in Blocking Inflammation” (J Med Chem, 2017):
Blank lines part the entries; values can stand above or below the compound they belong to.

Tests used:
Plasma = test: (§1) Protein binding in human plasma at 10 uM after 5 hrs by rapid equilibrium dialysis; assay type: ADME, cell-free; details: 5 h, 10 µM
How it was run: (§2)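 Rapid equilibrium dialysis against human plasma for 5 h; drug in plasma and buffer chambers quantified by LC/MS; bound % = [1 − (buffer/plasma concentration)] × 100, n = 3.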

[1] = target: T1, Prostaglandin G/H synthase 2 (Homo sapiens, UniProt P35354); test: Inhibition of recombinant human COX-2 preincubated for 15 mins followed by fluorometric substrate/heme addition for 15 mins subsequently incubated with arachidonic acid for 2 mins by fluorescence analysis
T1 sequence (P35354 whole entry): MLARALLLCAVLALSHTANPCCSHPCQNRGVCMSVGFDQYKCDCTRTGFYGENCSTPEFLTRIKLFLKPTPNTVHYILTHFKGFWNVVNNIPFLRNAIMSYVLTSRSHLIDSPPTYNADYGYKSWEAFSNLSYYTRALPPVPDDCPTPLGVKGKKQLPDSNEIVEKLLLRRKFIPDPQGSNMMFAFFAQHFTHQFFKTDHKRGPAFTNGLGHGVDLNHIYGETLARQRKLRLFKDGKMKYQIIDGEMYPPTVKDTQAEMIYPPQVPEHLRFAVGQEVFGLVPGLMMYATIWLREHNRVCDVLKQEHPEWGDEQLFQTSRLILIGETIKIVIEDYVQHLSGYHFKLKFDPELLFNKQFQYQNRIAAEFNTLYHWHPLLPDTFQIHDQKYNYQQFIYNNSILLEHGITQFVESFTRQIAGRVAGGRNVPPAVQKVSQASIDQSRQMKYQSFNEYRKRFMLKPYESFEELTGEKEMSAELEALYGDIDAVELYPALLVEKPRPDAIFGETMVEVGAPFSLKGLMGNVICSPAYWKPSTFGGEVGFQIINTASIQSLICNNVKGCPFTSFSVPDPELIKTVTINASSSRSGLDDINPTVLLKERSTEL

[2] = target: Prostaglandin G/H synthase 1 (Homo sapiens, UniProt P23219); test: Inhibition of human COX-1 preincubated for 15 mins followed by fluorometric substrate/heme addition for 15 mins subsequently incubated with arachidonic acid for 2 mins by fluorescence analysis; assay type: ADME
Prostaglandin G/H synthase 1, sequence (P23219 whole entry): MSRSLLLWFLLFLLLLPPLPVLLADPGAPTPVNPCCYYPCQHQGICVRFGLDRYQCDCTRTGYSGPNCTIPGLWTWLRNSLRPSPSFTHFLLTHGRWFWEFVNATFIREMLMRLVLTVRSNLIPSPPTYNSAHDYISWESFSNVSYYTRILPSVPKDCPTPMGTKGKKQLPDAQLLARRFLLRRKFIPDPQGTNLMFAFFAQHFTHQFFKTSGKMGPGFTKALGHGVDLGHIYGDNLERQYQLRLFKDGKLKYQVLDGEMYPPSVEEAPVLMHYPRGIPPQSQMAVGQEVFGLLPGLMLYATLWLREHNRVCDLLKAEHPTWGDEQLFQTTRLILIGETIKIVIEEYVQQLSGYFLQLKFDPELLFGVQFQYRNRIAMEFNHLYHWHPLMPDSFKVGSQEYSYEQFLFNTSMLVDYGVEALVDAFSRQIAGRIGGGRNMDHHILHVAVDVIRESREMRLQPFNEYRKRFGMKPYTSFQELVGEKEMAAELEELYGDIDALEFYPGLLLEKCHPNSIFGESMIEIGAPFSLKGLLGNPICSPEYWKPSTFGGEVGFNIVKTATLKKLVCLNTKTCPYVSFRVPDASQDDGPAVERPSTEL

[3] = as §1; assay type: ADME, cell-free; details: read-out: PPB (converted); how it was run: as §2
[4] = target: Voltage-gated inwardly rectifying potassium channel KCNH2 (Homo sapiens, UniProt Q12809); test: Binding affinity to human ERG up to 50 uM after 2 hrs by fluorescence polarization assay
Voltage-gated inwardly rectifying potassium channel KCNH2, sequence (Q12809 whole entry): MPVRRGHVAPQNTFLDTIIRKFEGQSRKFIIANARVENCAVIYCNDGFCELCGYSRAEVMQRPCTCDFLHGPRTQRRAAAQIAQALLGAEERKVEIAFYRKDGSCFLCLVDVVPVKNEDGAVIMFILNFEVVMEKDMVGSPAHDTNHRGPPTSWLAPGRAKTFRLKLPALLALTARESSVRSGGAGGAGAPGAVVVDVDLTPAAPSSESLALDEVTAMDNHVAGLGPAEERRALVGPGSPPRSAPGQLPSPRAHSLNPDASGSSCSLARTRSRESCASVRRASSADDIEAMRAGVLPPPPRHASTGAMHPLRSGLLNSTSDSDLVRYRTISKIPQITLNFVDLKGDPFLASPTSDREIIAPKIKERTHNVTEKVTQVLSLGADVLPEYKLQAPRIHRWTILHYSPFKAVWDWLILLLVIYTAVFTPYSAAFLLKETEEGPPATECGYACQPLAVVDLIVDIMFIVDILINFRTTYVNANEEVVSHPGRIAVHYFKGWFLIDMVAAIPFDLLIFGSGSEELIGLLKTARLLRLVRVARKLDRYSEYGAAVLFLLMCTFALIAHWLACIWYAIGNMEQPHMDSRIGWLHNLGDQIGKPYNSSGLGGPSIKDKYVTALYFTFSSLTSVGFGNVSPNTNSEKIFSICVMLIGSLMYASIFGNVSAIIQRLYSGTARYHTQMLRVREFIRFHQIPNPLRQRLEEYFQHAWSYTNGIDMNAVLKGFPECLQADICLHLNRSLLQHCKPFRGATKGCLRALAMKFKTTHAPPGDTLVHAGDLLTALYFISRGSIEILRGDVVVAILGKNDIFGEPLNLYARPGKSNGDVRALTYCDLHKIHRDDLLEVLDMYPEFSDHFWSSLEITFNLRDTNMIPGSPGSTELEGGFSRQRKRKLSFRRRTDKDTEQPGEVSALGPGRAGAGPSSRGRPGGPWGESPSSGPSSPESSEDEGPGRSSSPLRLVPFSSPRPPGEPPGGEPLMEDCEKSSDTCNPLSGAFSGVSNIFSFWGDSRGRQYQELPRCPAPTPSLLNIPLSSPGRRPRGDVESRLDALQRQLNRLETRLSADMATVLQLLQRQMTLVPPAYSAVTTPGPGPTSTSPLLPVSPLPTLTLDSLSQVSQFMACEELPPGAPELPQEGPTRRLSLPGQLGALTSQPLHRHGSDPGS
How it was run: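 Fluorescence polarization tracer displacement kit: hERG membrane plus red tracer with compound or positive control, 2 h at room temperature, read with polarized excitation/emission filters; dofetilide-binding surrogate for hERG.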

Rattus norvegicus [5] = test: Antiinociceptive activity in carrageenan induced Sprague-Dawley rat model of pain assessed as reversal of paw thermal hyperalgesia administered via po 0.5 hrs prior to carrageenan challenge measured 3 hrs post challenge; assay type: functional
How it was run: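 Male SD rats (180–220 g), 0.2 mL 3% λ-carrageenan subcutaneously into right hind paw; oral dosing in 0.5% carboxymethyl cellulose at 1–100 mg/kg (n = 6) 0.5 h before.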

Rattus norvegicus [6] = test: Antiarthritic activity in adjuvant-induced Lewis rat model of arthritis assessed as reduction in arthritis score administered via oral gavage once daily starting from day 15 to 25 post adjuvant injection measured post last dose; assay type: functional; details: 360 h
How it was run: (§3)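 Adjuvant arthritis in male Lewis rats (170–200 g): 1 mg heat-killed M. tuberculosis in 0.2 mL mineral oil into tail base; responders (left hind paw >0.375 mL above day 0 at day 14) randomized, n = 6/group. Oral gavage once daily in 0.5% methylcellulose at 0.1–10 mg/kg, days 15–24. Day 25: plethysmometer paw volume, limb scores 0–4 (total 0–16), movement 0–3; ED50 derived.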

Rattus norvegicus [7] = test: Antiarthritic activity in adjuvant-induced Lewis rat model of arthritis assessed as reduction in movement disorder administered via oral gavage once daily starting from day 15 to 25 post adjuvant injection measured post last dose; assay type: functional; details: 360 h; how it was run: as §3
Rattus norvegicus [8] = test: Antiinflammatory activity in carrageenan induced Sprague-Dawley rat model of inflammation assessed as reduction in paw edema administered via po 0.5 hrs prior to carrageenan challenge measured 1 to 4 hrs post challenge by plethysmometer; assay type: functional
How it was run: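 Male SD rats dosed orally in 0.5% carboxymethyl cellulose at 1, 3, 10, 30, 100 mg/kg (n = 6), vehicle control, 0.5 h before carrageenan into right hind paw. Paw volume by water-displacement plethysmometer before and after injection; percent inhibition from paw-volume increment versus controls; ED50 fitted.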

Rattus norvegicus [9] = test: Antiarthritic activity in adjuvant-induced Lewis rat model of arthritis assessed as reduction in paw edema administered via oral gavage once daily starting from day 15 to 25 post adjuvant injection measured post last dose; assay type: functional; details: 360 h; how it was run: as §3
Rattus norvegicus [10] = test: Antiinflammatory activity in carrageenan induced Sprague-Dawley rat model of inflammation assessed as reduction in PGE2 levels in air pouch administered via po 1 hr prior to carrageenan challenge measured 3 hrs post challenge by ELISA; assay type: functional
How it was run: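 Male SD rats; 20 mL sterile air injected subcutaneously in back. Oral dosing in 0.5% carboxymethyl cellulose at 0.03–10 mg/kg (n = 6), vehicle control; 1 h later 6 mL 1% carrageenan into pouch (one day after pouch formation).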

[11] = Cmax in Sprague-Dawley rat at 5 mg/kg, po administered via gastric gavage by LC-MS/MS analysis; assay type: ADME, organism-based; design: dose 5 mg/kg, route oral; details: in vivo
Rattus norvegicus [12] = test: Antiarthritic activity in adjuvant-induced Lewis rat model of arthritis assessed as inhibition of movement disorder score at 10 mg/kg administered via oral gavage every 5 days starting from day 15 to 25 post adjuvant injection measured post last dose; assay type: functional
How it was run: (§4)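 Lewis male rats (170–200 g) given 1 mg heat-killed M. tuberculosis in 0.2 mL mineral oil at tail base; rats with left hind paw volume increase >0.375 mL by day 14 selected. Compound dosed orally at 10 mg/kg every 5 days from day 15 (two doses). Scored day 25: paw volume, arthritis 0–16 (erythema/swelling), movement 0–3.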

Rattus norvegicus [13] = test: Antiarthritic activity in adjuvant-induced Lewis rat model of arthritis assessed as inhibition of paw edema score at 10 mg/kg administered via oral gavage every 5 days starting from day 15 to 25 post adjuvant injection measured post last dose; assay type: functional; how it was run: as §4
[14] = AUC (0 to infinity) in Sprague-Dawley rat at 5 mg/kg, iv by LC-MS/MS analysis; assay type: ADME, organism-based; design: dose 5 mg/kg, time infinity, route intravenous; details: in vivo
[15] = Half-life in Sprague-Dawley rat at 5 mg/kg, iv by LC-MS/MS analysis; assay type: ADME, organism-based; details: in vivo
[16] = Cmax in Sprague-Dawley rat at 5 mg/kg, iv by LC-MS/MS analysis; assay type: ADME, organism-based; design: dose 5 mg/kg, route intravenous; details: in vivo
[17] = Half-life in Sprague-Dawley rat at 5 mg/kg, po administered via gastric gavage by LC-MS/MS analysis; assay type: ADME, organism-based; details: in vivo
[18] = AUC (0 to infinity) in Sprague-Dawley rat at 5 mg/kg, po administered via gastric gavage by LC-MS/MS analysis; assay type: ADME, organism-based; design: dose 5 mg/kg, route oral, time infinity; details: in vivo
[19] = Oral bioavailability in Sprague-Dawley rat at 5 mg/kg administered via gastric gavage by LC-MS/MS analysis; assay type: ADME, organism-based; details: in vivo
[20] = Tmax in Sprague-Dawley rat at 5 mg/kg, iv by LC-MS/MS analysis; assay type: ADME, organism-based; details: in vivo
[21] = Tmax in Sprague-Dawley rat at 5 mg/kg, po administered via gastric gavage by LC-MS/MS analysis; assay type: ADME, organism-based; details: in vivo
Rattus norvegicus [22] = test: Antiarthritic activity in adjuvant-induced Lewis rat model of arthritis assessed as inhibition of arthritis score at 10 mg/kg administered via oral gavage every 5 days starting from day 15 to 25 post adjuvant injection measured post last dose; assay type: functional; how it was run: as §4

Structure (SMILES): CN(C)CCCN1c2ccccc2Sc2ccc(Cl)cc21.Cl [CHLORPROMAZINE HYDROCHLORIDE]
PPB (Plasma): 99.82%

Structure (SMILES): O=CC1=Cc2cc(S(F)(F)(F)(F)F)ccc2OC1C(F)(F)F (centres undefined)
IC50 [1]: > 10000 nM | IC50 [2]: > 10000 nM

Structure (SMILES): O=CC1=Cc2cc(S(F)(F)(F)(F)F)cc(Br)c2OC1C(F)(F)F (centres undefined)
IC50 [1]: > 10000 nM | IC50 [2]: > 10000 nM

Structure (SMILES): O=C(O)C1=Cc2cc(S(F)(F)(F)(F)F)ccc2O[C@H]1C(F)(F)F
IC50 [1]: 302 nM | IC50 [2]: > 10000 nM

Structure (SMILES): O=C(O)C1=Cc2cc(S(F)(F)(F)(F)F)cc(Cc3ccccc3)c2OC1C(F)(F)F (centres undefined)
IC50 [1]: > 100000 nM | IC50 [2]: > 10000 nM

Structure (SMILES): Cc1ccc(-c2cc(C(F)(F)F)nn2-c2ccc(S(N)(=O)=O)cc2)cc1 [CELECOXIB]
ED50 (Rattus norvegicus [5]): 5 mg/kg | ED50 (Rattus norvegicus [6]): 0.71 mg/kg | ED50 (Rattus norvegicus [7]): 9.2 mg/kg | ED50 (Rattus norvegicus [8]): 2.8 mg/kg | ED50 (Rattus norvegicus [9]): 1.6 mg/kg | ED50 (Rattus norvegicus [10]): 0.69 mg/kg

Structure (SMILES): CCCCc1cc(S(F)(F)(F)(F)F)cc2c1OC(C(F)(F)F)C(C(=O)O)=C2 (centres undefined)
fraction unbound at 5 h, 10 µM [3]: 0.0008 | Activity [4]: Not Active | IC50 [1]: 190 nM | IC50 [2]: > 10000 nM

Structure (SMILES): O=C(O)C1=Cc2cc(S(F)(F)(F)(F)F)ccc2OC1C(F)(F)F (centres undefined)
fraction unbound at 5 h, 10 µM [3]: 0.001 | Cmax [11]: 15300 ng/mL | Activity (Rattus norvegicus [5]): Dose-dependent effect | ED50 (Rattus norvegicus [5]): 2.8 mg/kg | inhibition in vivo at 10 mg/kg (Rattus norvegicus [12]): 79.2% | inhibition in vivo at 10 mg/kg (Rattus norvegicus [13]): 66.9% | AUC(0-inf) [14]: 364 µg·h/mL | ED50 (Rattus norvegicus [6]): 0.094 mg/kg | half-life [15]: 17.3 h | ED50 (Rattus norvegicus [7]): 0.12 mg/kg | Cmax [16]: 31700 ng/mL | half-life [17]: 12.5 h | AUC(0-inf) [18]: 414 µg·h/mL | Activity [4]: Not Active | Activity (Rattus norvegicus [8]): Dose-dependent effect | ED50 (Rattus norvegicus [8]): 4 mg/kg | IC50 [1]: 18 nM | IC50 [2]: > 10000 nM | bioavailability [19]: 100 to 114% | Tmax [20]: 1.98 min | Tmax [21]: 7.75 h | ED50 (Rattus norvegicus [9]): 0.093 mg/kg | Activity (Rattus norvegicus [10]): Dose-dependent effect | ED50 (Rattus norvegicus [10]): 0.37 mg/kg | inhibition in vivo at 10 mg/kg (Rattus norvegicus [22]): 69.6%

Structure (SMILES): O=C(O)C1=Cc2cc(S(F)(F)(F)(F)F)ccc2O[C@@H]1C(F)(F)F
fraction unbound at 5 h, 10 µM [3]: 0.0004 | Activity [4]: Not Active | IC50 [1]: 10 nM | IC50 [2]: > 30000 nM

Structure (SMILES): O=C(O)C1=Cc2ccc(S(F)(F)(F)(F)F)cc2OC1C(F)(F)F (centres undefined)
fraction unbound at 5 h, 10 µM [3]: 0.0006 | IC50 [1]: > 10000 nM | IC50 [2]: > 10000 nM

Now from value to compound, other results behind:

fraction unbound at 5 h, 10 µM [3]: 0.0005 | IC50 [1]: 26 nM | IC50 [2]: > 10000 nM
Structure (SMILES): Cc1cc(S(F)(F)(F)(F)F)cc2c1OC(C(F)(F)F)C(C(=O)O)=C2 (centres undefined)
Activity [4]: Not Active

fraction unbound at 5 h, 10 µM [3]: 0.0005 | IC50 [1]: 340 nM | IC50 [2]: > 10000 nM
Structure (SMILES): O=C(O)C1=Cc2cc(S(F)(F)(F)(F)F)cc(Br)c2O[C@H]1C(F)(F)F

IC50 [1]: 60 nM | IC50 [2]: > 10000 nM
Structure (SMILES): CCc1cc(S(F)(F)(F)(F)F)cc2c1OC(C(F)(F)F)C(C(=O)O)=C2 (centres undefined)
Activity [4]: Not Active

fraction unbound at 5 h, 10 µM [3]: 0.0009 | IC50 [1]: 8 nM | IC50 [2]: > 10000 nM
Structure (SMILES): O=C(O)C1=Cc2cc(S(F)(F)(F)(F)F)cc(Br)c2O[C@@H]1C(F)(F)F

IC50 [1]: 56 nM | IC50 [2]: > 10000 nM
Structure (SMILES): O=C(O)C1=Cc2cc(S(F)(F)(F)(F)F)cc(Br)c2OC1C(F)(F)F (racemic)

IC50 [1]: 46 nM | IC50 [2]: > 10000 nM
Structure (SMILES): CCCc1cc(S(F)(F)(F)(F)F)cc2c1OC(C(F)(F)F)C(C(=O)O)=C2 (centres undefined)
Activity [4]: Not Active
